Data published in publication PMC7007330 (Molecular microbiology, 2019).
“Also recorded” adds a separate entry of the source. Like-named read-outs stand apart in the source and are kept apart here.

Columns and labels:
[1] = test system: ATP translocases; conditions: cited from earlier work
[2] = test system: wild-type Chlamydia trachomatis L2; test: Growth curves with chemical inhibitors; format: cell-based; conditions: L929 cells; HQNO 1 μM, BKA 0.25 μM added at infection; 0-72 hpi
[3] = test system: wild-type C. trachomatis L2; test: Progeny assay; format: cell-based, Chlamydia trachomatis; conditions: L929 cells; BKA 0.25 μM, HQNO 1 μM; 36 hpi then passaged
Outline: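 L929 cells were infected with C. trachomatis L2 wild-type or RsbU* strains, with BKA (0.25 μM) and HQNO (1 μM) added at infection where indicated. At 36 hpi, wells were either fixed and stained with MicroTrack reagent, or water-lysed and passaged onto fresh host monolayers, then fixed and stained 36 h later. IFUs were counted, and fold change was taken as post-passage IFUs relative to first-36 h IFUs.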

[4] = test system: wild-type C. trachomatis L2; test: Immunofluorescence microscopy of infected L929 cells, wild-type; format: cell-based, Chlamydia trachomatis
Outline: (§1)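 L929 monolayers were grown to confluency on slides and infected with wild-type C. trachomatis L2 or RsbU* mutant. HQNO or BKA was added immediately after infection where indicated. At 24 and 72 hpi, cells were fixed in 100% methanol (10 min, RT), washed with HBSS then PBS, and stained with MicroTrack reagent (1:40 in PBS, 1 h 50 min, RT). Nuclei were stained with DAPI (10 min, RT, dark) and samples mounted in antifade. Imaging was by spinning-disk confocal at 150X, 7 Z-stacks, maximum projection.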

[5] = test system: RsbU* mutant; test: Immunofluorescence microscopy of infected L929 cells, RsbU* mutant; format: cell-based, Chlamydia trachomatis; conditions: 24 and 72 hours
Outline: as §1

[6] = test system: RsbU* mutant strain of C. trachomatis L2; test: Growth curves with chemical inhibitors; format: cell-based, Chlamydia trachomatis; conditions: L929 cells; HQNO 1 μM added at infection
[7] = test system: sodium-dependent NADH dehydrogenase; conditions: low concentrations (1 μM); cited from earlier work
[8] = target: T1, RsbU45–313 Q137A (Chlamydia trachomatis, UniProt A0A0H3MDU0, Q137A); test: Surface plasmon resonance, Q137A variant; format: binding; conditions: read-out: KD (estimated, steady state affinity), SPR, PBS
T1 sequence (A0A0H3MDU0 45-313 Q137A): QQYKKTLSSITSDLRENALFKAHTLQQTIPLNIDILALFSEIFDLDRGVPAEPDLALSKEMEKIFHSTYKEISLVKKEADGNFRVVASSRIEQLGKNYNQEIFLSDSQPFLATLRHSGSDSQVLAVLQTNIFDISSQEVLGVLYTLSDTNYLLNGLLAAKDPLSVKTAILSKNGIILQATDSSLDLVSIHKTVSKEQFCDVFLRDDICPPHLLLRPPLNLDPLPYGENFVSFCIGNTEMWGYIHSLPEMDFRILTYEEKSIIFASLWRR

[9] = target: T2, RsbU45–313 R134A (Chlamydia trachomatis, UniProt A0A0H3MDU0, R134A); test: Surface plasmon resonance, R134A variant; format: binding; conditions: read-out: KD (estimated, steady state affinity), SPR, PBS
T2 sequence (A0A0H3MDU0 45-313 R134A): T1 sequence (A0A0H3MDU0 45-313 Q137A)

[10] = target: T3, RsbU45–313 (Chlamydia trachomatis, UniProt A0A0H3MDU0); test: biochemical; format: binding
[11] = target: T4, RsbU45–313 K140A/R134A (Chlamydia trachomatis, UniProt A0A0H3MDU0, K140A/R134A); test: Surface plasmon resonance, K140A/R134A variant; format: binding; conditions: read-out: KD (estimated, steady state affinity), SPR, PBS
T4 sequence (A0A0H3MDU0 45-313 R134A/K140A): T1 sequence (A0A0H3MDU0 45-313 Q137A)

[12] = target: WT RsbU45–313 (Chlamydia trachomatis, UniProt A0A0H3MDU0); format: binding; conditions: for SPR dose-dependent binding curves: Figure S3; for binding in initial SPR screening: ligands at 100 μM and 1 mM
[13] = target: T3, RsbU45–313; test: Differential scanning fluorimetry; format: binding
[14] = target: T5, RsbU45–313 K140A (Chlamydia trachomatis, UniProt A0A0H3MDU0, K140A); test: Surface plasmon resonance, K140A variant; format: binding; conditions: read-out: KD (estimated, steady state affinity), SPR, PBS
T5 sequence (A0A0H3MDU0 45-313 K140A): T1 sequence (A0A0H3MDU0 45-313 Q137A)

[15] = 5 mM and 10 mM ligand, 10 μM RsbU45–313

## CO[C@H](C/C=C\C=C\CC/C=C/C[C@H](C)/C=C/C(=C\C(=O)O)CC(=O)O)/C(C)=C\C=C(/C)C(=O)O [BKA, bongkrekic acid]
[1]
  inhibition of ATP translocases: inhibit ATP translocases
[2]
  growth of wild-type Chlamydia (secY vs rpp30 genome copies): decrease in the growth of wild-type Chlamydia
[3]
  progeny production (IFUs): decrease in IFUs produced
[4]; 24 and 72 hours
  morphology by confocal microscopy: No obvious morphological abnormalities
[5]
  levels of RsbU* Chlamydia or their dispersion within the host cell: appeared to have no effect

## CCCCCCCc1cc(O)c2ccccc2[n+]1[O-] [HQNO, 2-heptyl-4-hydrosyquinoline N-oxide]
[6]
  growth of RsbU* mutant (secY vs rpp30 genome copies): does not have an additive effect on the growth defect
[2]
  growth of wild-type Chlamydia (secY vs rpp30 genome copies): not statistically different from the RsbU* mutant growth at any time point; also recorded: marked reduction in growth
[3]
  progeny production (IFUs): decrease in the number of IFUs produced compared to the initial infection
[7]
  inhibition of sodium-dependent NADH dehydrogenase: selectively inhibit
[4]; 24 hours post-infection
  inclusion morphology by confocal microscopy: formed smaller inclusions and appear to contain fewer EBs
[4]; 72 hours post-infection
  inclusion morphology by confocal microscopy: inclusions that were grossly under-full
[5]
  levels of RsbU* Chlamydia or their dispersion within the host cell: appeared to have no effect

## O=C(O)CCC(=O)C(=O)O [alpha-ketoglutarate]
[8]
  Kd: 548 µM
[9]
  Kd: 526 µM
[10]; read-out: KD (ITC), single trial, 30 μM protein, PBS, data not shown
  Kd: 25.8 µM
[11]
  Kd: 558 µM
[12]
  SPR dose-dependent binding curves: show dose-dependent binding
  binding in initial SPR screening: binding was only observed
[12]; read-out: KD (estimated, steady state affinity), SPR, WT RsbU45–313, PBS
  Kd: 419 µM
[13]; [15]
  DSF temperature shift: Significant stabilizing temperature shifts
[14]
  Kd: 597 µM

## O=C(O)CC(O)C(=O)O (stereo not shown) [malate]
[10]
  Kd: 22 µM
[12]
  SPR dose-dependent binding curves: show dose-dependent binding
  binding in initial SPR screening: binding was only observed
[13]; [15]
  DSF temperature shift: Significant stabilizing temperature shifts

## O=C(O)CC(=O)O [malonate]
[12]
  SPR dose-dependent binding curves: do not appear to be binding

## O=C(O)CC(=O)C(=O)O [oxaloacetate]
[10]
  Kd: 55.5 µM
[12]
  SPR dose-dependent binding curves: show dose-dependent binding
  binding in initial SPR screening: binding was only observed
[13]; highest ligand concentration tested, only in one of two biological replicates
  DSF temperature shift: significant positive temperature shift

## O=C(O)CCC(=O)O [succinate]
[12]
  SPR dose-dependent binding curves: do not appear to be binding
